In the library only some 3.7% were active in any assay of this set; here they are far more common.
Kir21 inh – Kir2.1 (mouse) channel inhibition; 310,000 tested, 0.85% active; HEK293-Kir2.1, FluxOR thallium flux fluorescence; active compounds read low; P35561; B-score at 10 µM; AID 1672;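 active means fluorescence ratio B-score at or below minus 3 SD of library scores, with starting-brightness B-score within 2 SD, cut at about -4.2 in these data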;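 further: channel flux triggered by added potassium and thallium sulfate stimulus; B-score of peak minus minimum fluorescence over baseline after thallium stimulus; more negative B-score means stronger Kir2.1 block with less thallium influx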
KCNQ1 block – blocks the human KCNQ1 potassium channel. P51787. CHO-K1 KCNQ1, FluxOR thallium flux fluorescence; active compounds read high. B-score at 10 µM. 310,000 tested, 1.3% active. AID 2642;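 active means compounds whose thallium flux B-score, printed positive for inhibition, exceeds three library SD while starting fluorescence stays within three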;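 further: channel opened by potassium depolarization with thallium stimulus after 20 min compound exposure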
KCNK3 inh – human KCNK3 channel inhibition, primary screen | O14649 | CHO-KCNK3 thallium flux, FluxOR fluorescence; active compounds read low | B-score at 10 µM | 340,000 tested, 0.84% active | AID 602410;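 active means B-score under library mean minus 4 SD, starting fluorescence ratio at most library mean plus 5 SD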;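 further: more negative B-score means stronger inhibition of thallium flux through KCNK3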
Target sequence (O14649 whole entry, looked up): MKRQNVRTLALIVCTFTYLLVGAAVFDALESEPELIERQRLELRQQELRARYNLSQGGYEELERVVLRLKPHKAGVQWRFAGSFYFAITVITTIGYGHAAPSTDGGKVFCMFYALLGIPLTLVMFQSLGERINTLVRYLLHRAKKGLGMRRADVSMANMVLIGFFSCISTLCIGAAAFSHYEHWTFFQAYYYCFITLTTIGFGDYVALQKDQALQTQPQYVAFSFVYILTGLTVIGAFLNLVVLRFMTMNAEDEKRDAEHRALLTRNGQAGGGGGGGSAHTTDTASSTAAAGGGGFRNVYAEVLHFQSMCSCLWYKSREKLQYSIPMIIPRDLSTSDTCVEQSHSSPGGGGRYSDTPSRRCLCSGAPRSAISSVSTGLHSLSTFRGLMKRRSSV
hERG protect – hERG (human) protection from proarrhythmic block | Q12809 | CHO-hERG, FluxOR thallium flux, dofetilide IC70 present | activation (rescue from dofetilide block), less the hit threshold, % at 10 µM | 310,000 tested, 0.51% active;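 active means activation above the mean of controls blocked by dofetilide plus 5 SD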;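 further: thallium influx through hERG after potassium depolarization seen as dye fluorescence rise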
KCNK9 inh – blocks the human KCNK9 two-pore domain potassium channel | HEK293 KCNK9, FluxOR thallium flux fluorescence; active compounds read low | B-score at 10 µM | 310,000 tested, 1.2% active | AID 488922;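 active means ratio B-score over 3 SD below the library mean, with starting fluorescence within 5 SD of its mean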;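 further: negative B-score means less thallium flux so channel inhibition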
KCNQ1 pot – potentiators or activators of human KCNQ1 potassium channel. P51787. 310,000 tested, 0.35% active. B-score at 10 µM. CHO-K1 KCNQ1, thallium flux FluxOR fluorescence; active compounds read high. AID 2648;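 active means fluorescence ratio B-score, a plate-corrected score, at least three library SD, with initial intensity B-score within 5 SD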
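Material: CHO-K1 cells stably expressing KCNQ1. Medium: assay buffer for compound exposure, DMSO matched across wells. Reagent: K+/Tl+ depolarizing stimulus. Compound dosing: single-concentration screen. Times: 37 °C overnight plating, 90-min dark dye load, 20-min compound pretreatment. Technique: FluxOR Tl+ flux fluorescence.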
Numbers without * were called inactive; i = inactive; . = no result shown.

SMILES	Kir21 inh	KCNQ1 block	KCNK3 inh	hERG protect	KCNK9 inh	KCNQ1 pot
O=C(Cn1cnc([N+](=O)[O-])c1)Nc1cc(Oc2ccc(Cl)cc2Cl)cc([N+](=O)[O-])c1	0.32	8*	i	-7.9	i	i
CC(C)Oc1ccc(OCCCN2CCCCCC2)cc1	-0.14	i	i	-5.1	i	i
Nn1c(SCc2cccc(Br)c2)nnc1-c1ccncc1	0.12	i	i	-8.2	i	i
COc1cc(Cl)c(CNC[C@H]2O[C@@H](n3cnc4c(N)ncnc43)[C@H](O)[C@@H]2O)c(Cl)c1O	.	.	i	.	.	.
COCCn1c(SCC(=O)N2CCCCC2)nc2c(c1=O)SC(C)C2 (stereo not drawn)	-0.35	i	i	-3.4	i	i
O=C(NC1=NCCS1)c1ccc(F)c(S(=O)(=O)N2CCOCC2)c1	.	.	i	.	.	.
Cc1ccc(S(=O)(=O)N2CCC(=O)N(C(COC(=O)Nc3ccccc3)Cc3ccccc3)CC2)cc1 (stereo not drawn)	-0.1	i	i	-16.4	-6.67*	i
O=C(Nc1nccs1)c1ccc(N2CCOCC2)c([N+](=O)[O-])c1	-0.41	i	i	-6.6	i	i
CN(CC(=O)Nc1cccc(F)c1)CC(=O)Nc1cccc2ccccc12	.	.	-10.9*	.	.	.
CCCCN(C(=O)CCn1c(=O)oc2ccccc21)c1ccccc1	-8.2*	i	i	-9.3	i	i
CC(=O)c1ccc(N2C(=O)C3C(C2=O)C(C(=O)c2ccc(Cl)cc2)N2CCCC32)cc1 (stereo not drawn)	-1.9	8*	.	-19.9	i	i
Cc1ccsc1/C=N/Nc1ncc(Cl)cc1Cl	-0.65	6*	i	-9.0	i	i
Cc1ccccc1C1C(C#N)=C2N=C(N)c3c(sc4c3CCCCC4)N2C2=C1C(=O)CCC2 (stereo not drawn)	-0.75	i	i	-15.7	-6.79*	i
COc1cccc(/C=C2\C(=O)N(c3cccc(C)c3)C(=O)c3ccccc32)c1	-9.21*	i	i	-10.0	i	i
Cc1cc(C(=O)N2CCCC(N3CCN(c4ccccc4C)CC3)C2)nc(C)n1 (stereo not drawn)	0.49	i	i	-9.4	i	i
Cc1ccc(C2(C)NC(=O)N(CC(=O)NNC(=O)c3ccccc3F)C2=O)cc1 (stereo not drawn)	.	.	i	.	.	.
N#CC1C=Cc2c(ccc3ccccc23)N1C(=O)c1ccccc1 (stereo not drawn)	.	.	i	.	.	.
O=C(CCCN1CCOCC1)c1ccc2c(c1)OCCO2	0.76	i	i	-4.2	i	i
CCOC(=O)c1n[nH]n2c1nc(=S)c1ccccc12	-1.1	i	i	23.3*	i	34*
Cc1cccc(N2CCN(S(=O)(=O)c3ccc4c(c3)CC(C)N4C(=O)C3CC3)CC2)c1C (stereo not drawn)	0.54	6*	i	-7.1	i	i
Cc1ccc(NC(=Nc2ccc(Br)cc2)N2CCOCC2)cc1C	-3.8	6*	i	-9.7	i	i
O=C(CNc1cccc([N+](=O)[O-])c1)N/N=C/c1ccc(F)cc1	-1.59	i	i	9.9*	i	i
CCOC(=O)C1=C(C)N=C2SCCC(=O)N2[C@@H]1/C=C/c1ccccc1	-0.06	i	i	-9.8	i	i
Cc1sc2nc(SCC(=O)c3cc(C)n(CC4CCCO4)c3C)n(C(C)C)c(=O)c2c1C (stereo not drawn)	0.08	i	-8.83*	-5.2	i	i
COc1ccc(C(CNC(=O)CCNS(=O)(=O)c2ccc(C)cc2)N2CCOCC2)cc1 (stereo not drawn)	-2.12	i	i	-8.5	i	i
SMILES	Kir21 inh	KCNQ1 block	KCNK3 inh	hERG protect	KCNK9 inh	KCNQ1 pot
O=C(CC1SC(N2CCCCC2)=NC1=O)Nc1cccc(C(=O)N2CCCC(C(F)(F)F)C2)c1 (stereo not drawn)	.	.	i	.	.	.
O=C(c1cc(-c2ccccc2Cl)nc2ccccc12)N1CCN(c2ccccn2)CC1	.	.	i	.	.	.
OCC1(Cc2ccc(F)cc2F)CCCN(Cc2ccc(Cl)cc2)C1 (stereo not drawn)	-9.43*	i	i	-5.1	i	i
Cc1nnc(SCC(=O)Nc2ccc(S(=O)(=O)N3CCCC3)cc2)n1N	-0.13	i	i	35.5*	i	i
Cc1ccc(S(=O)(=O)N/N=C/c2cccc(OC3CSC3)c2)cc1	0.61	i	i	-8.1	i	i
CCCCC(C(=O)NC1CCCC1)N(Cc1ccccc1)C(=O)c1snc(C(N)=O)c1N (stereo not drawn)	1.19	10*	i	-12.3	i	i
Cc1cc(C)c(NC(=O)c2cc(C(=O)O)ccc2C(=O)O)c([N+](=O)[O-])c1	0.86	i	i	-4.0	i	i
O=C(c1cnn2c(C(F)(F)F)cc(-c3cccs3)nc12)N1CCN(C(c2ccccc2)c2ccccc2)CC1	0.88	6*	i	-12.4	i	i
Brc1ccccc1-c1nc2c3ccccc3ncn2n1	.	.	-9.43*	.	.	.
Cc1cc(NC(=O)CSc2nc3cc(Cl)ccc3s2)no1	-0.41	i	i	-2.1	i	i
S=C(Nc1cc(Cl)ccc1Oc1ccccc1)N1CCN(c2ccccn2)CC1	-0.04	i	i	-8.4	i	i
O=C(Nc1ccc(Br)cc1Cl)Nn1cnnc1	-1.34	i	i	6.2*	i	i
Cc1cc(C)c(C#N)c(SCC(=O)N(C)C2CCCCC2)n1	-0.22	i	i	-11.1	i	i
c1coc(C2Nc3cccc4cccc(c34)N2)c1	0.39	i	.	-11.5	i	i
c1ccc(-c2nc(N3CCN(c4ccccc4)CC3)nc(-n3ccnc3)n2)cc1	-0.1	i	i	-14.0	-7.07*	i
C/C(N)=C(/C#N)C(=O)COC(=O)C1CCC(C(C)(C)C)CC1 (stereo not drawn)	-11.4*	i	i	0.5	i	i
NC(N)=N/N=C/c1cc([N+](=O)[O-])ccc1O	1.4	i	i	-5.5	i	i
O=c1c(O)c(-c2ccc3c(c2)OCO3)oc2ccccc12	-0.35	i	i	9.4*	i	33*
CCCCCCNC(=O)C(C#N)c1nc2ccccc2nc1N1CCOCC1 (stereo not drawn)	-0.67	7*	i	-2.3	-6.77*	i
Cc1sc(NC(=O)c2ccco2)c(C(c2cccnc2)N2CCN(CCO)CC2)c1C (stereo not drawn)	1.26	i	i	-3.8	i	i
O=C(O/N=C\c1ccc(N2CCCCC2)c([N+](=O)[O-])c1)c1ccc(Cl)cc1Cl	0.33	i	i	-8.3	i	i
O=c1c2ccc(Cl)cc2[nH]c(=S)n1CCC1=CCCCC1	1.24	i	i	25.3*	i	20*

From PubChem
